Measured values from different studies.
Lines come from different studies, so protocols differ.
Target: Protein kinase C gamma type (PRKCG, Homo sapiens, UniProt P05129)

SMILES | observed | action | technique | concentration | measurement | result
CC(C)(C)c1nc2c(s1)c1nc(N)ncc1c1ccc(NS(=O)(=O)c3c(F)cccc3F)c(F)c12 | enzyme activity | inhibitor | radiometric | 1 µM | remaining activity | 103%
FC(F)(F)Oc1cccc(-c2cnc3ccc(-c4ccncc4)nn23)c1 | enzyme activity | inhibitor | radiometric | 5 µM | activity vs control | 76%
CCN(CC)c1ccc(C2=NNC(=O)CC2C)cc1[N+](=O)[O-] (stereo not shown) | enzyme activity | inhibitor | – | 10 µM | remaining activity | 96%
COc1cc(Nc2cnc(C#N)c(O[C@H](C)CN(C)C)n2)ncc1-c1cnn(C)c1 | enzyme activity | inhibitor | radiometric | 10 µM | remaining activity | 80%
CC(C)c1ccc(NC(=O)c2cccs2)c(-c2nc3ccccc3[nH]c2=O)c1 | enzyme activity | inhibitor | – | 1 µM | activity vs control | 106%
Cc1sc(C(=O)NC2COC2)cc1-n1cc(NC(=O)Nc2c(F)cccc2Cl)cn1 | enzyme activity | inhibitor | – | 10 µM | remaining activity | 102%
O=C1NC(=O)c2cc(Nc3ccc(F)cc3)c(Nc3ccc(F)cc3)cc21 | cell-free assay | – | – | 0.5 µM | remaining signal | 102%
CCCOc1ccc(OC)c(F)c1C(=O)c1ccc(C(=O)N[C@@H]2CNC[C@H]2NC(=O)c2ccc3[nH]ncc3c2)cc1 | enzyme activity | inhibitor | – | 10 µM | remaining activity | 73%
O=C(Nc1cnn(-c2csc(C(=O)NC3COC3)c2)c1)Nc1c(F)cccc1Cl | enzyme activity | inhibitor | – | 5 µM | remaining activity | 98.3%
CNC(=O)c1cc(Oc2ccc(NC(=O)Nc3ccc(Cl)c(C(F)(F)F)c3)cc2)ccn1 | enzyme activity | inhibitor | – | 10 µM | inhibition | 9%
CN1CC(Oc2cnc(C#N)cc2-c2ccn3nc(NC(=O)C4CC4)cc3c2)C1 | enzyme activity | inhibitor | – | 1 µM | inhibition | 1%
Cc1ccc(C(=O)NCc2ccsc2)cc1C#Cc1cn(C(C)C)c2ncnc(N)c12 | enzyme activity | inhibitor | – | 1 µM | activity vs control | 97%
C[C@@H](N)[C@H]1CC[C@H](C(=O)Nc2ccncc2)CC1 | enzyme activity | inhibitor | TR-FRET | 10 µM | inhibition | 6.8%
Cc1ccc(Nc2nccc(N(C)c3ccc4c(C)n(C)nc4c3)n2)cc1S(N)(=O)=O | enzyme activity | inhibitor | – | 10 µM | inhibition | 45%
COc1cc2ncnc(Nc3ccc(Oc4ccccc4)cc3C)c2cc1OC | enzyme activity | inhibitor | – | 1 µM | inhibition | -3%
CCCS(=O)(=O)Nc1ccc(F)c(C(=O)c2c[nH]c3ncc(-c4ccc(Cl)cc4)cc23)c1F | enzyme activity | inhibitor | – | 1 µM | inhibition | < 20%
